Experimental data gathered from unrelated publications.
Each line is one published result; the experiments were not run side by side.
Observed: cell growth or viability

Compound	cell line	test	setting	measurement	value
Cc1ccc(-c2cc(-c3ccc(Cl)c(F)c3)c3c(=O)[nH]c(=O)[nH]c3n2)cc1	PC-3	MTT	48 h	IC50	21.2 µM
O=C(C=Cc1ccccc1)Nc1cccc(-c2ccnc(N3CCOCC3)c2)c1	A549	MTT	5 µM	inhibition	49.3%
O=C(O)c1ccc2c(c1)nc(Nc1cccc(Cl)c1)c1ccncc12	NCI-H522	resazurin	48 h	IC50	9.3 µM
Cc1c(Cc2ccccc2)c(=O)oc2c(C)c(OCC(=O)NN=Cc3ccc(Cl)cc3)ccc12	PC-3	MTT	31.25 µg/mL	viability	61.2%
O=C(C=Cc1ccccc1)Nc1cccc(-c2ccnc(N3CCC(CO)CC3)c2)c1	A549	MTT	5 µM	inhibition	59.1%
C=CCOc1ccc2c(C)c(CC)c(=O)oc2c1C	PC-3	MTT	500 µg/mL	viability	7.08%
Cc1nc(Nc2ccc3c(c2)/C(=C/c2ccccc2)C(=O)N3C)c2ccccc2n1	A549	MTT	–	IC50	27.8 µM
O=C(C=Cc1ccc(F)cc1)Nc1cc(-c2ccnc(N3CCC(O)CC3)c2)ccn1	A549	MTT	5 µM	inhibition	65.9%
Cc1nc(NC(=O)N2CCC[C@H]2C(N)=O)sc1-c1ccnc(C(C)(C)C(F)(F)F)c1	A549	MTT	–	IC50	11.1 µM
CC(C)C[C@@H]1NC(=O)[C@@H](N(C)C(=O)[C@H](CC2CCC2)NC(=O)[C@@H]2C[C@@H](F)CN2C(=O)C2(C(F)(F)F)CC(F)(F)C2)CCCCNC(=O)C2(CC2)NC(=O)[C@H](Cc2cc(Cl)ccc2Cl)N(C)C1=O	NCI-H1048	MTT	5 days	GI50	0.032 µM
O=C(/C=C/c1cccc(F)c1)Nc1cc(-c2ccnc(N3CCC(O)CC3)c2)ccn1	A549	MTT	5 µM	inhibition	62.4%
CCc1c(C)c2ccc(OCc3nnc(S)n3N)c(C)c2oc1=O	PC-3	MTT	125 µg/mL	viability	11.3%
O=C(C=Cc1ccccc1)Nc1cc(-c2ccnc(N3CCC(O)CC3)c2)ccn1	A549	MTT	5 µM	inhibition	73.1%
CCc1c(C)c2ccc(OCC(=O)NNC(=S)Nc3ccccc3)c(C)c2oc1=O	PC-3	MTT	31.25 µg/mL	viability	48.3%
COc1ccc(-c2cc(-c3ccc(OC)cc3)c3c(=O)n(C)c(=O)n(C)c3n2)cc1	PC-3	MTT	48 h	IC50	26.2 µM
Cc1nc(Nc2ccc3c(c2)C(C)(C)C(=O)N3C)c2ccccc2n1	A549	MTT	–	IC50	2.09 µM
O=C(C=Cc1ccccc1)Nc1cc(-c2ccnc(N3CCOCC3)c2)ccn1	A549	MTT	5 µM	inhibition	76.7%
C=CCNC(=S)NNC(=O)COc1ccc2c(C)c(CC)c(=O)oc2c1C	PC-3	MTT	1000 µg/mL	viability	2.65%
C=CC(=O)NC1CCN(c2ncc3ncnc(Nc4ccc(Oc5ccc6c(c5)ncn6C)c(C)c4)c3n2)CC1	NCI-H2170	–	–	IC50	0.0581 µM
Cc1c(Cc2ccccc2)c(=O)oc2c(C)c(OCC(=O)NN=Cc3ccccc3)ccc12	PC-3	MTT	125 µg/mL	viability	21.2%
COc1cccc2c1C(=O)c1c(O)c3c(c(O)c1C2=O)C[C@@](O)(C(=O)CO)C[C@@H]3O[C@H]1C[C@H](N)[C@H](O)[C@H](C)O1	A549	MTT	100 µg/mL, 48 h, serum-free	viability	12.4%
Cc1cccc(/C=C/C(=O)Nc2cccc(-c3ccnc(N4CCOCC4)c3)c2)c1	A549	MTT	5 µM	inhibition	29.4%
CC(=NNC(=O)COc1ccc2c(C)c(Cc3ccccc3)c(=O)oc2c1C)c1ccc(Br)cc1	PC-3	MTT	31.25 µg/mL	viability	14%
Cc1nc(Nc2ccc3c(c2)CC(=O)N3)c2ccccc2n1	A549	MTT	–	IC50	28.5 µM
CCc1c(C)c2ccc(OCC=Cc3ccccc3)c(C)c2oc1=O	PC-3	MTT	250 µg/mL	viability	18.1%
COc1ccc(-c2cc(-c3ccc(OC)cc3)c3c(=O)[nH]c(=O)[nH]c3n2)cc1	PC-3	MTT	48 h	IC50	12.3 µM
Cc1cc(NC(=O)C=Cc2ccccc2)cc(-c2ccnc(N3CCC(O)CC3)c2)c1	A549	MTT	5 µM	inhibition	37.6%
